Laboratory results taken from ChEMBL document CHEMBL2417381, “New anticancer agents mimicking protein recognition motifs” (J Med Chem, 2013).
Calls of active or inactive are those of the source. The rule behind the calls is not given here.

Legend:
MCF7 = assay: Antiproliferative activity against human MCF7 cells after 48 hrs by MTT assay; format: functional, cell-based; conditions: MCF7, 48 h
In short: (§1)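 Cells grown at 37 °C in DMEM with 25 mM glucose, 10% fetal calf serum, penicillin/streptomycin and 2 mmol/L glutamine. 5000 cells per well; after 24 h, exposed to 100 nM–100 µM for 24 and 48 h. MTT 1 mg/mL for 1–3 h at 37 °C, formazan dissolved in DMSO, absorbance read at 550 and 620 nm. IC50 from four-parameter sigmoidal nonlinear regression.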

M14 [1] = assay: Induction of p53 expression in human M14 cells after 24 hrs by Western blotting analysis; format: functional, cell-based
In short: (§2)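 Treated cells lysed in modified RIPA buffer (10 mM Tris-HCl pH 7.4, 150 mM NaCl, 1 mM EDTA, 1% NP40, 0.1% deoxycholate, 1 mM PMSF, protease inhibitors). Equal protein loads separated on 10–12% SDS-PAGE and blotted to nitrocellulose. Blocked in 10% milk/0.1% Tween-20, probed with anti-cyclin A or anti-p53 and HRP secondary; tubulin used as loading reference.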

RAW264.7 = assay: Antiproliferative activity against mouse RAW264.7 cells after 48 hrs by MTT assay; format: cell-based; conditions: RAW264.7, 48 h; in short: as §1
M14 [2] = assay: Induction of p53 expression in human M14 cells after 48 hrs by Western blotting analysis; format: functional, cell-based; in short: as §2
M14 [3] = assay: Induction of apoptosis in human M14 cells after 48 hrs by propidium iodide staining-based flow cytometry; format: functional, cell-based
In short: (§3)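 5 × 10^4 M14 cells cultured 24 h, then dosed and cultured a further 24 or 48 h. Permeabilized cells labelled 30 min at 4 °C with propidium iodide in 0.1% sodium citrate/0.1% Triton X-100, then analysed by flow cytometry. For cell cycle, 10,000 events per sample assigned to G0/G1, S and G2/M. Each determination repeated three times.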

M14 [4] = assay: Cell cycle arrest at G1/S phase in human M14 cells assessed as increase in cyclin A expression at IC50 after 24 hrs by Western blotting analysis; format: functional, cell-based; in short: as §2
M14 [5] = assay: Cytostatic activity against human M14 cells at 5 to 10 uM after 24 hrs by trypan blue dye exclusion assay relative to control; format: functional, cell-based
In short: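 Exponentially growing M14 cells plated and grown 24 h. Then treated at 5 and 10 µM in 0.1% DMSO for 24, 48 or 72 h. Stained with 0.2% trypan blue and counted in a hemocytometer; percentage of dead cells calculated.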

M14 [6] = assay: Induction of apoptosis in human M14 cells assessed as accumulation of p53 in nuclear fraction after 48 hrs by Western blotting analysis relative to control; format: functional, cell-based
M14 [7] = assay: Antiproliferative activity against human M14 cells assessed as cell viability incubated for 24 hrs followed by compound washout measured after 48 hrs by MTT assay; format: functional, cell-based
In short: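 M14 cells exposed for 24 h, then medium removed and cells resuspended in compound-free medium. Further incubation for 24 and 48 h, then viability read by MTT: 1 mg/mL for 1–3 h at 37 °C, formazan dissolved in DMSO, absorbance at 550 and 620 nm.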

Jurkat = assay: Antiproliferative activity against human Jurkat cells after 48 hrs by MTT assay; format: functional, cell-based; in short: as §1
Huh-7 = assay: Antiproliferative activity against human HuH7 cells after 48 hrs by MTT assay; format: functional, cell-based; conditions: Huh-7, 48 h; in short: as §1
M14 [8] = assay: Cell cycle arrest in human M14 cells assessed as accumulation at G2/M phase after 24 hrs by propidium iodide staining-based flow cytometry; format: functional; conditions: in the assay text read “accumulation at S phase” for “accumulation at G2/M phase”; in short: as §3
M14 [9] = assay: Cell cycle arrest in human M14 cells assessed as accumulation at G0/G1 phase after 24 hrs by propidium iodide staining-based flow cytometry; format: functional; conditions: in the assay text read “accumulation at S phase” for “accumulation at G0/G1 phase”; in short: as §3
M14 [10] = assay: Cell cycle arrest at S phase in human M14 cells assessed as change in size of nucleus after 24 hrs by DAPI staining-based fluorescence microscopy; format: functional
In short: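 M14 cells grown on coverslips and dosed after 24 h. Fixed in 3.7% formaldehyde for 30 min, quenched with 0.1 M glycine, then DAPI-stained 20 min at room temperature. Nuclear areas measured by fluorescence microscopy image analysis. Mean ± SEM of at least twenty measurements; one-way ANOVA with Bonferroni post test.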

M14 [11] = assay: Induction of apoptosis in human M14 cells assessed as accumulation of p53 in nuclear fraction after 24 hrs by Western blotting analysis relative to control; format: functional, cell-based
M14 [12] = assay: Cell cycle arrest at G1/S phase in human M14 cells assessed as increase in cyclin A expression at IC50 after 48 hrs by Western blotting analysis; format: functional, cell-based; in short: as §2
M14 [13] = assay: Cell cycle arrest in human M14 cells assessed as accumulation at S phase after 24 hrs by propidium iodide staining-based flow cytometry; format: functional; in short: as §3
M14 [14] = assay: Antiproliferative activity against human M14 cells after 48 hrs by MTT assay; format: functional, cell-based; conditions: M14, 48 h; in short: as §1
[15] = molecular target: Tumour suppressor p53/oncoprotein Mdm2 (Homo sapiens) (UniProt P04637+Q00987); assay: Inhibition of human recombinant p53-MDM2 interaction assessed as p53 release by NMR spectroscopy relative to untreated control; format: protein assay
In short: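 Complex formed from refolded recombinant His-tagged human p53 (residues 1-312, expressed in E. coli BL21(DE3) RIL) and refolded MDM2, mixed 1:2, with excess MDM2 removed by gel filtration. Complex at 0.1 mM in 50 mM phosphate pH 7.4, 150 mM KCl, 5 mM DTT; formal protein:inhibitor molar ratio 1:1.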

[16] = Solubility of the compound in phosphate buffer at pH 7.4 by UV-Visible spectrophotometry; format: physicochemical
In short: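 10 mM DMSO stock added one microlitre at a time, 10 min apart, to 20 mM phosphate buffer with 150 mM KCl, pH 7.4, at 25 °C. Precipitation followed as the rise in light-scattering absorbance over 500–900 nm.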

Tumour suppressor p53/oncoprotein Mdm2 (Homo sapiens), sequence (P04637 whole entry, looked up, the tested form may be a part): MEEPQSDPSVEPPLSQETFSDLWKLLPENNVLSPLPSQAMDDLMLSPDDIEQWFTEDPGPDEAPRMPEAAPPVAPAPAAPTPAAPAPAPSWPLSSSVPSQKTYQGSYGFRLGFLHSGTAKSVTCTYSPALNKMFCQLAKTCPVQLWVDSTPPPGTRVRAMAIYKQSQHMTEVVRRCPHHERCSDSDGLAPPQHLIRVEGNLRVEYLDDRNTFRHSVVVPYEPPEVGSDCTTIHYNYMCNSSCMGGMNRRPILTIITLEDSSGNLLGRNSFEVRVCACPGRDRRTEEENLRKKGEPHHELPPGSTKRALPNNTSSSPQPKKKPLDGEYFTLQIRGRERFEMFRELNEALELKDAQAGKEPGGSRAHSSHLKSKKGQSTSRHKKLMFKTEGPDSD
Tumour suppressor p53/oncoprotein Mdm2 (Homo sapiens), sequence (Q00987 whole entry, looked up, the tested form may be a part): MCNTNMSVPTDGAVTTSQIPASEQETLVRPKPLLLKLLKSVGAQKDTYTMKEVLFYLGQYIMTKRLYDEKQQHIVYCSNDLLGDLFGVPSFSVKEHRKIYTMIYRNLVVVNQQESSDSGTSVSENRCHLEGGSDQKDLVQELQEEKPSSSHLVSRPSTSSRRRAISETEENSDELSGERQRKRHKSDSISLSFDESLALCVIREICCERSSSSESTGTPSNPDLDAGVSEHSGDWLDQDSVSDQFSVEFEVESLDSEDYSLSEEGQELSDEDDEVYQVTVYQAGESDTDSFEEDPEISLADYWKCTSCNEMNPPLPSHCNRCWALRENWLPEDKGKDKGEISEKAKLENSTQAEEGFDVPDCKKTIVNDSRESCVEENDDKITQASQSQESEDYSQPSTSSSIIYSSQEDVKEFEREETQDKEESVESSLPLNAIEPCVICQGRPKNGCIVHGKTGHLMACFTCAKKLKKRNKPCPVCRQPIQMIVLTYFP

| IC50 (MCF7) | IC50 (Jurkat) | IC50 (Huh-7) | inhibition [15] | solubility [16] | SMILES | Activity (M14 [1]) | IC50 (RAW264.7) | Activity (M14 [2]) | Activity (M14 [3]) | Activity (M14 [4]) | Activity (M14 [5]) | Activity (M14 [6]) | Activity (M14 [7]) | Activity (M14 [8]) | Activity (M14 [9]) | Activity (M14 [10]) | Activity (M14 [11]) | Activity (M14 [12]) | Activity (M14 [13]) | IC50 (M14 [14]) |
| --- | --- | --- | --- | --- | --- | --- | --- | --- | --- | --- | --- | --- | --- | --- | --- | --- | --- | --- | --- | --- |
| > 100 µM | > 100 µM | > 100 µM |  |  | Cc1c(C(=O)c2ccccc2)cc(C(=O)NCc2cccc(I)c2)n1Cc1ccccc1 | Active | > 100 µM | inactive | Active | Active | inactive | inactive | inactive | Active | Active | Active | Active | Active | Active | 5 µM |
| > 100 µM | > 100 µM | > 100 µM | inactive | ≤ 6.8 µM | Cc1ccc(Cn2c(C(=O)NCc3cccc(Cl)c3)cc(C(=O)c3ccccc3)c2C)cc1 | Active | > 100 µM | inactive | Active | Active | inactive | inactive | inactive | Active | Active | Active | Active | Active | Active | 2.5 µM |
| > 100 µM | > 100 µM | > 100 µM |  |  | Cc1c(C(=O)c2ccccc2)cc(C(=O)NCc2cccc(Cl)c2)n1Cc1ccccc1 | Active | > 100 µM | inactive | Active | Active | inactive | inactive | inactive | Active | Active | Active | Active |  | Active | 7.5 µM |
